Test results from ChEMBL document CHEMBL1124326, “Synthesis and P-388 antitumor properties of the four diastereomeric 1-hydroxy-3,4-diaminocyclohexane-Cl2PtII complexes” (J Med Chem, 1989).
“And” between values parts separate entries of the source, which are not always exact repeats. Identical values can stand only once.

Tests used:
Format in all cases: functional, organism-based
Mus musculus [1] = experiment: Antineoplastic activity in P-388-infected CDF1 mice, administered intraperitoneally at a dose (3mg/kg), calculated as Percent treated /control (T/C).
Outline: (§1)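 P-388 leukaemia cells (1 × 10^6 per animal) implanted into the peritoneal cavity of CDF1 recipient mice. Drug reconstituted in 0.3% Klucel and given ip on a day 1 schedule. Survival checked daily for at least 30 days; survival time expressed as percent treated/control (T/C).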

Mus musculus [2] = experiment: Antineoplastic activity in P-388-infected CDF1 mice, administered intraperitoneally at a dose (6 mg/kg), calculated as Percent treated /control (T/C).; outline: as §1
Mus musculus [3] = experiment: Antineoplastic activity in P-388-infected CDF1 mice, administered intraperitoneally at a dose (1.5 mg/kg), calculated as Percent treated /control (T/C).; outline: as §1
Mus musculus [4] = experiment: Antineoplastic activity in P-388-tumor cell infected CDF1 mice, administered intraperitoneally at a dose (3mg/kg), calculated as Median survival time (MST); outline: as §1
Mus musculus [5] = experiment: Antineoplastic activity in P-388-tumor cell infected CDF1 mice, administered intraperitoneally at a dose (6 mg/kg), calculated as Median survival time (MST); outline: as §1
Mus musculus [6] = experiment: Antineoplastic activity in P-388-tumor cell infected CDF1 mice, administered intraperitoneally at a dose (1.5 mg/kg), calculated as Median survival time (MST); outline: as §1
Mus musculus [7] = experiment: Antineoplastic activity in P-388-tumor cell infected CDF1 mice, administered intraperitoneally at a dose (10 mg/kg), calculated as Median survival time (MST); outline: as §1
Mus musculus [8] = experiment: Antineoplastic activity in P-388-infected CDF1 mice, administered intraperitoneally at a dose (10 mg/kg), calculated as Percent treated /control (T/C).; outline: as §1

| Substance | T/C (Mus musculus [1]) | T/C (Mus musculus [2]) | T/C (Mus musculus [3]) | MST (Mus musculus [4]) | MST (Mus musculus [5]) | MST (Mus musculus [6]) | MST (Mus musculus [7]) | T/C (Mus musculus [8]) |
| --- | --- | --- | --- | --- | --- | --- | --- | --- |
| CISPLATIN | 188% | 249% | 158% | 18.5 days | 24.5 days | 15.5 days | – | – |
| 1-Hydroxy-3,4-diaminocyclohexane-Cl2-Platinum II Complex | – | – | – | – | – | – | 15.8 days and 13.8 days | 161% and 141% |
